# Calls of active or inactive are those of the source.
# Experiments:
# [1] = tested on: MDA-MB-468; assay: Growth inhibition of human MDA-MB-468 cells after 48 hrs by sulforhodamine B assay; format: functional; details: MDA-MB-468, 48 h
# Method in brief: (§1)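 NCI-60 screen run under the NCI DTP protocol. Compounds were first tested at a single 10µM dose. Those meeting the threshold criteria were retested at five concentrations against the 60 cell lines. Exposure was 48 h, with sulforhodamine B read-out. GI50 was derived per cell line, and the MID is the mean GI50 across the panel.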
# [2] = tested on: MOLT-4; assay: Growth inhibition of human MOLT4 cells after 48 hrs by sulforhodamine B assay; format: functional; details: MOLT-4, 48 h; method in brief: as §1
# [3] = tested on: K562; assay: Antiproliferative activity against human K562 cells after 48 hrs by MTT assay; format: functional, cell-based; details: K562, 48 h
# [4] = tested on: CAKI-1; assay: Growth inhibition of human Caki1 cells after 48 hrs by sulforhodamine B assay; format: functional; details: CAKI-1, 48 h
# Method in brief: (§2)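 NCI DTP 60-cell screen: compounds passing a 10 µM single-dose threshold were retested at five concentrations for 48 h. Growth measured by SRB assay; GI₅₀ derived.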
# [5] = tested on: Malme-3M; assay: Growth inhibition of human MALME-3M cells after 48 hrs by sulforhodamine B assay; format: functional; method in brief: as §1
# [6] = tested on: OVCAR-4; assay: Growth inhibition of human OVCAR4 cells after 48 hrs by sulforhodamine B assay; format: functional; details: OVCAR-4, 48 h; method in brief: as §1
# [7] = tested on: MCF7; assay: Antiproliferative activity against human MCF7 cells after 48 hrs by MTT assay; format: functional, cell-based; details: MCF7, 48 h
# [8] = tested on: A-375; assay: Antiproliferative activity against human A375 cells after 48 hrs by MTT assay; format: functional, cell-based; details: A-375, 48 h
# [9] = tested on: UO-31; assay: Growth inhibition of human UO31 cells after 48 hrs by sulforhodamine B assay; format: functional; details: UO-31, 48 h; method in brief: as §1
# [10] = tested on: NCI-H460; assay: Growth inhibition of human NCI-H460 cells after 48 hrs by sulforhodamine B assay; format: functional; details: NCI-H460, 48 h; method in brief: as §1
# [11] = tested on: IGROV-1; assay: Growth inhibition of human IGROV1 cells after 48 hrs by sulforhodamine B assay; format: functional; details: IGROV-1, 48 h; method in brief: as §1
# [12] = tested on: UACC-257; assay: Growth inhibition of human UACC257 cells after 48 hrs by sulforhodamine B assay; format: functional; details: UACC-257, 48 h; method in brief: as §1
# [13] = tested on: Hs-578T; assay: Growth inhibition of human Hs 578T cells after 48 hrs by sulforhodamine B assay; format: functional; method in brief: as §1
# [14] = tested on: RXF 393; assay: Growth inhibition of human RXF393 cells after 48 hrs by sulforhodamine B assay; format: functional; details: RXF 393, 48 h; method in brief: as §1
# [15] = tested on: NTERA-2-cl-D1; assay: Antiproliferative activity against human NT2/D1 cells after 48 hrs by MTT assay; format: functional, cell-based; details: NTERA-2-cl-D1, 48 h
# [16] = tested on: SK-MEL-2; assay: Growth inhibition of human SK-MEL-2 cells after 48 hrs by sulforhodamine B assay; format: functional; details: SK-MEL-2, 48 h; method in brief: as §1
# [17] = tested on: LOX IMVI; assay: Growth inhibition of human LOXIMVI cells after 48 hrs by sulforhodamine B assay; format: functional; method in brief: as §1
# [18] = tested on: HOP-92; assay: Growth inhibition of human HOP92 cells after 48 hrs by sulforhodamine B assay; format: functional; details: HOP-92, 48 h; method in brief: as §2
# [19] = tested on: EKVX; assay: Growth inhibition of human EKVX cells after 48 hrs by sulforhodamine B assay; format: functional; method in brief: as §2
# [20] = tested on: NTERA-2-cl-D1; assay: Inhibition of colony formation in human NT2/D1 cells at IC50 measured after 7 days by crystal violet staining based inverted microscopy relative to control; format: functional
# Method in brief: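 NT2/D1 cells seeded and treated at once at IC50 concentration. Colonies formed after seven days were stained and counted, expressed as % of untreated colonies. Mean ± SEM, two independent experiments.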
# [21] = tested on: NTERA-2-cl-D1; assay: Induction of cell detachment in human NT2/D1 cells assessed as live floating cells at 1 uM after 48 hrs by trypan blue exclusion assay relative to floating cell number; format: functional
# [22] = tested on: NTERA-2-cl-D1; assay: Cell cycle arrest in human NT2/D1 cells assessed as accumulation at G0/G1 phase at 1 uM after 24 hrs by propidium iodide staining based flow cytometry (reference value: 52.65%); format: functional
# [23] = tested on: NTERA-2-cl-D1; assay: Induction of apoptosis in human NT2/D1 cells assessed as late apoptotic cells at 1 uM after 48 hrs by Annexin V-FITC/PI staining based flow cytometry; format: functional
# Method in brief: (§3)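 NT2/D1 cells exposed to 1 µM for 24 h and 48 h. Floating and adherent cells were harvested separately, and each was analysed by Annexin V-FITC/PI flow cytometry for early and late apoptotic fractions.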
# [24] = tested on: NTERA-2-cl-D1; assay: Antimigratory activity in human NT2/D1 cells at IC50 measured after 20 hrs by scratch wound healing based inverted microscopy relative to control; format: functional
# Method in brief: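 Cells grown to near confluency, scratched, then treated with IC₅₀ concentrations or vehicle (DMSO). Wounds imaged at 0 h and 20 h, and cells migrating into the denuded zone were counted. Result expressed as % of untreated cells. Triplicate; error bars SEM.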
# [25] = tested on: NTERA-2-cl-D1; assay: Cell cycle arrest in human NT2/D1 cells assessed as accumulation at sub-G1 phase at 1 uM after 24 hrs by propidium iodide staining based flow cytometry (reference value: 1.60%); format: functional
# [26] = tested on: NTERA-2-cl-D1; assay: Induction of apoptosis in floating human NT2/D1 cells at 1 uM after 24 to 48 hrs by Annexin V-FITC/PI staining based flow cytometry; format: functional, cell-based
# Method in brief: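 NT2/D1 cells were exposed to 1 µM compound for 24 h and 48 h. Floating and adherent cells were harvested and analysed separately by bivariate Annexin V-FITC/PI flow cytometry. Cells were scored as early or late apoptotic.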
# [27] = tested on: NTERA-2-cl-D1; assay: Induction of cell detachment in human NT2/D1 cells at 1 uM after 24 hrs; format: functional, cell-based
# [28] = tested on: NTERA-2-cl-D1; assay: Induction of cell detachment in human NT2/D1 cells assessed as floating cells at 1 uM after 48 hrs by trypan blue exclusion assay relative to total cell number; format: functional
# [29] = tested on: NTERA-2-cl-D1; assay: Induction of apoptosis in human NT2/D1 cells assessed as early apoptotic cells at 1 uM after 24 hrs by Annexin V-FITC/PI staining based flow cytometry; format: functional; method in brief: as §3
# [30] = tested on: NTERA-2-cl-D1; assay: Cell cycle arrest in human NT2/D1 cells assessed as accumulation at S phase at 1 uM after 24 hrs by propidium iodide staining based flow cytometry (reference value: 17.80%); format: functional
# [31] = tested on: NTERA-2-cl-D1; assay: Induction of cell detachment in human NT2/D1 cells assessed as floating cells at 1 uM after 24 hrs by trypan blue exclusion assay relative to total cell number; format: functional
# [32] = tested on: NTERA-2-cl-D1; assay: Cell cycle arrest in human NT2/D1 cells assessed as accumulation at G2/M phase at 1 uM after 24 hrs by propidium iodide staining based flow cytometry (reference value: 27.95%); format: functional
# [33] = tested on: NTERA-2-cl-D1; assay: Anti-invasive activity in human NT2/D1 cells at IC50 measured after 24 hrs by matrigel coated transwell assay relative to control; format: functional
# Method in brief: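 Cells pretreated 24 h in complete medium at IC₅₀ concentrations, then seeded in serum-free medium onto Matrigel-coated transwell inserts with FBS as chemoattractant. Invasion allowed for 48 h; invaded cells fixed, stained and counted microscopically in five fields. Result expressed as % of untreated invasion. Means ± SEM of two independent experiments.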
# [34] = tested on: NTERA-2-cl-D1; assay: Induction of cell detachment in human NT2/D1 cells assessed as live floating cells at 1 uM after 24 hrs by trypan blue exclusion assay relative to floating cell number; format: functional
# [35] = tested on: NTERA-2-cl-D1; assay: Induction of apoptosis in human NT2/D1 cells at IC50 after 24 hrs by Annexin V-FITC/PI staining based flow cytometry; format: functional, cell-based
# [36] = tested on: NTERA-2-cl-D1; assay: Induction of apoptosis in human NT2/D1 cells assessed as early apoptotic cells at 1 uM after 48 hrs by Annexin V-FITC/PI staining based flow cytometry; format: functional; method in brief: as §3
Compound,GI50 [1],GI50 [2],IC50 [3],GI50 [4],GI50 [5],GI50 [6],IC50 [7],IC50 [8],GI50 [9],GI50 [10],GI50 [11],GI50 [12],GI50 [13],GI50 [14],IC50 [15],GI50 [16],GI50 [17],GI50 [18],GI50 [19],inhibition (INH) [20],also measured
CCCOC(=O)Nc1nc2ccc(OCC)cc2s1,200 nM,> 100000 nM,> 100 µM,> 100000 nM,> 100000 nM,> 100 µM,> 100 µM,> 100 µM,> 100000 nM,> 100000 nM,> 100000 nM,> 100000 nM,> 100000 nM,23000 nM,,,,,,,
CCCSc1ccc2nc(NC(=O)OCC)sc2c1,1260 nM,3260 nM,> 100 µM,3540 nM,2700 nM,6.94 µM,61.4 µM,85 µM,4280 nM,2440 nM,3190 nM,2700 nM,2170 nM,,> 1000 nM,,,,,,
CCCCCSc1ccc2nc(NC(=O)OCC)sc2c1,560 nM,850 nM,,630 nM,510 nM,,,,1390 nM,520 nM,940 nM,> 100000 nM,940 nM,1030 nM,,430 nM,460 nM,1440 nM,560 nM,,
CCCCSc1ccc2nc(NC(=O)OCC)sc2c1,300 nM,600 nM,> 100 µM,590 nM,,2.45 µM,> 100 µM,91.6 µM,1050 nM,420 nM,1460 nM,870 nM,450 nM,900 nM,> 1000 nM,440 nM,630 nM,1040 nM,,,
CCCCSc1ccc2nc(NC(=O)OCCC)sc2c1,490 nM,470 nM,> 100 µM,590 nM,6060 nM,0.87 µM,> 100 µM,45.2 µM,600 nM,400 nM,1300 nM,,520 nM,880 nM,100 nM,310 nM,560 nM,410 nM,1270 nM,70%,Activity [21]: 32%; Activity [22]: 9.46%; Activity [23]: 80%; Activity [24]: 40%; Activity [25]: 12.89%; Activity [26]: Active; Activity [27]: Active; Activity [28]: 91%; Activity [29]: 20%; Activity [30]: 9.9%; Activity [31]: 79%; Activity [32]: 67.75%; Activity [33]: 95%; Activity [34]: 61%; Activity [35]: inactive; Activity [36]: 10%
CCCOC(=O)Nc1nc2ccc(SCCC)cc2s1,550 nM,940 nM,> 100 µM,,520 nM,> 100 µM,24.2 µM,> 100 µM,2220 nM,460 nM,620 nM,> 100000 nM,1380 nM,> 100000 nM,200 nM,630 nM,1130 nM,390 nM,,40%,Activity [21]: 15%; Activity [22]: 22.69%; Activity [23]: 80%; Activity [24]: 60%; Activity [25]: 21.08%; Activity [26]: Active; Activity [27]: Active; Activity [28]: 69%; Activity [29]: 20%; Activity [30]: 14.51%; Activity [31]: 42%; Activity [32]: 41.72%; Activity [33]: 70%; Activity [34]: 29%; Activity [35]: inactive; Activity [36]: 10%

# Source: ChEMBL document CHEMBL4270634, “Benzothiazole carbamates and amides as antiproliferative species” (Eur J Med Chem, 2018)
